Each block holds one molecule with its values, some of them ahead of it.
What was measured:
Kidney [1] = assay: Tmax in C57/Bl6 mouse kidney at 250 kBq/g bodyweight, iv administered as bolus dose by PET scanning; assay type: ADME, organism-based; settings: in vivo
Method in brief: (§1)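 Adult C57/Bl6 mice given the 18F tracer by intravenous injection. List-mode PET data acquired for 120 min on a high-resolution small-animal scanner and reconstructed into dynamic frames iteratively. Organ volumes of interest were drawn on co-registered CT. Uptake is counts per mL in the VOI divided by total counts in the mouse ×100 (% ID/mL).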

[2] = Octanol-water partition coefficient, log D of the compound after 1 min by gamma-counting at pH 7.4; assay type: physicochemical
Method in brief: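 About 20 kBq of tracer was shaken for 1 min at room temperature in 0.5 mL PBS pH 7.4 with 0.5 mL 1-octanol, then centrifuged (3000 rpm, 2 min). Triplicate 100 μL samples of each phase were γ-counted. log D7.4 is log(cpm octanol/cpm PBS), from two independent experiments in triplicate, given as mean ± SD.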

Plasma [3] = assay: Drug metabolism in iv dosed ICR CD1 mouse plasma assessed as radiometabolite 2 level after 30 mins by gamma-counting based HPLC analysis; assay type: ADME, organism-based; settings: in vivo, 0.5 h
Method in brief: (§2)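 Three 10-month-old female ICR (CD1) mice received about 11.1 MBq tracer by tail vein and were killed 30 min pi. Plasma was taken from blood by centrifugation, and urine was collected. Muscle, kidney and liver were homogenized in 1% SDS/PBS and extracted with acetonitrile/acetic acid. Supernatants were γ-counted, %ID/g was computed against a dose aliquot, and samples were run on C18 radio-HPLC with an acetonitrile/water gradient in 0.05% TFA.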

Kidney [4] = assay: Metabolic stability in iv dosed ICR CD1 mouse kidney assessed as compound remaining after 30 mins by gamma-counting based HPLC analysis; assay type: ADME, organism-based; settings: in vivo, 0.5 h; method in brief: as §2
Muscle tissue [5] = assay: Drug uptake in C57/Bl6 mouse muscle at 250 kBq/g bodyweight, iv administered as bolus dose up to 120 mins by PET scanning; assay type: ADME, organism-based; settings: in vivo, 2 h; method in brief: as §1
Serum [6] = assay: Drug metabolism in mouse serum at 5 MBq up to 120 mins by radio-HPLC analysis; assay type: ADME, cell-free; settings: 2 h
Method in brief: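 Serum stability was repeated in mouse blood serum at 37 °C, with analysis by radio-HPLC.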

Brain = assay: Drug uptake in C57/Bl6 mouse brain at 250 kBq/g bodyweight, iv administered as bolus dose up to 120 mins by PET scanning; assay type: ADME, organism-based; settings: in vivo, 2 h; method in brief: as §1
[7] = Drug metabolism in iv dosed ICR CD1 mouse urine assessed as radiometabolite 2 level after 30 mins by gamma-counting based HPLC analysis; assay type: ADME, organism-based; settings: in vivo, 0.5 h; method in brief: as §2
Lung = assay: Drug uptake in C57/Bl6 mouse lungs at 250 kBq/g bodyweight, iv administered as bolus dose up to 120 mins by PET scanning; assay type: ADME, organism-based; settings: in vivo, 2 h; method in brief: as §1
Kidney [8] = assay: Drug metabolism in iv dosed ICR CD1 mouse kidney assessed as radiometabolite 3 level after 30 mins by gamma-counting based HPLC analysis; assay type: ADME, organism-based; settings: in vivo, 0.5 h; method in brief: as §2
Liver [9] = assay: Drug metabolism in iv dosed ICR CD1 mouse liver assessed as radiometabolite 4 level after 30 mins by gamma-counting based HPLC analysis; assay type: ADME, organism-based; settings: in vivo, 0.5 h; method in brief: as §2
[10] = Drug metabolism in iv dosed ICR CD1 mouse urine assessed as radiometabolite 1 level after 30 mins by gamma-counting based HPLC analysis; assay type: ADME, organism-based; settings: in vivo, 0.5 h; method in brief: as §2
[11] = Metabolic stability in iv dosed ICR CD1 mouse urine assessed as compound remaining after 30 mins by gamma-counting based HPLC analysis; assay type: ADME, organism-based; settings: in vivo, 0.5 h; method in brief: as §2
Liver [12] = assay: Half life in C57/Bl6 mouse liver at 250 kBq/g bodyweight, iv administered as bolus dose by PET scanning; assay type: ADME, organism-based; settings: in vivo; method in brief: as §1
Liver [13] = assay: Metabolic stability in iv dosed ICR CD1 mouse liver assessed as compound remaining after 30 mins by gamma-counting based HPLC analysis; assay type: ADME, organism-based; settings: in vivo, 0.5 h; method in brief: as §2
Kidney [14] = assay: Drug metabolism in iv dosed ICR CD1 mouse kidney assessed as radiometabolite 1 level after 30 mins by gamma-counting based HPLC analysis; assay type: ADME, organism-based; settings: in vivo, 0.5 h; method in brief: as §2
Liver [15] = assay: Drug metabolism in iv dosed ICR CD1 mouse liver assessed as radiometabolite 3 level after 30 mins by gamma-counting based HPLC analysis; assay type: ADME, organism-based; settings: in vivo, 0.5 h; method in brief: as §2
Kidney [16] = assay: Drug metabolism in iv dosed ICR CD1 mouse kidney assessed as radiometabolite 2 level after 30 mins by gamma-counting based HPLC analysis; assay type: ADME, organism-based; settings: in vivo, 0.5 h; method in brief: as §2
[17] = Drug metabolism in iv dosed ICR CD1 mouse urine assessed as radiometabolite 4 level after 30 mins by gamma-counting based HPLC analysis; assay type: ADME, organism-based; settings: in vivo, 0.5 h; method in brief: as §2
[18] = Metabolic stability in iv dosed ICR CD1 mouse muscle assessed as compound remaining after 30 mins by gamma-counting based HPLC analysis; assay type: ADME, organism-based, Muscle tissue; settings: read-out: Stability; method in brief: as §2
Mus musculus = assay: Drug metabolism in C57/Bl6 mouse assessed as defluorination at 250 kBq/g bodyweight, iv administered as bolus dose up to 120 mins by PET scanning; assay type: ADME, organism-based; settings: in vivo, 2 h; method in brief: as §1
Muscle tissue [19] = assay: Drug metabolism in iv dosed ICR CD1 mouse muscle assessed as radiometabolite 3 level after 30 mins by gamma-counting based HPLC analysis; assay type: ADME, organism-based; settings: in vivo, 0.5 h; method in brief: as §2
Liver [20] = assay: Drug metabolism in iv dosed ICR CD1 mouse liver assessed as radiometabolite 2 level after 30 mins by gamma-counting based HPLC analysis; assay type: ADME, organism-based; settings: in vivo, 0.5 h; method in brief: as §2
Serum [21] = assay: Metabolic stability in human serum at 5 MBq up to 120 mins by radio-HPLC analysis; assay type: ADME, cell-free; settings: 2 h
Method in brief: (§3)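 The PBS-formulated 18F tracer (20 μL, 5 MBq) was added to 200 μL human serum and incubated at 37 °C. Samples of 20 μL were taken at 10, 20, 30, 60, 90 and 120 min, quenched in methanol/CH2Cl2 1:1 and centrifuged 2 min. The organic layer was analysed by radio-HPLC (C18; 30% CH3CN/0.1% TFA for 15 min, then gradient).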

Plasma [22] = assay: Drug metabolism in iv dosed ICR CD1 mouse plasma assessed as radiometabolite 1 level after 30 mins by gamma-counting based HPLC analysis; assay type: ADME, organism-based; settings: in vivo, 0.5 h; method in brief: as §2
Kidney [23] = assay: Half life in C57/Bl6 mouse kidney at 250 kBq/g bodyweight, iv administered as bolus dose by PET scanning; assay type: ADME, organism-based; settings: in vivo; method in brief: as §1
Plasma [24] = assay: Metabolic stability in iv dosed ICR CD1 mouse plasma assessed as compound remaining after 30 mins by gamma-counting based HPLC analysis; assay type: ADME, organism-based; settings: in vivo, 0.5 h; method in brief: as §2
Plasma [25] = assay: Drug metabolism in iv dosed ICR CD1 mouse plasma assessed as radiometabolite 3 level after 30 mins by gamma-counting based HPLC analysis; assay type: ADME, organism-based; settings: in vivo, 0.5 h; method in brief: as §2
Serum [26] = assay: Drug metabolism in human serum at 5 MBq up to 120 mins by radio-HPLC analysis; assay type: ADME, cell-free; settings: 2 h; method in brief: as §3
Plasma [27] = assay: Drug metabolism in iv dosed ICR CD1 mouse plasma assessed as radiometabolite 4 level after 30 mins by gamma-counting based HPLC analysis; assay type: ADME, organism-based; settings: in vivo, 0.5 h; method in brief: as §2
Liver [28] = assay: Drug metabolism in iv dosed ICR CD1 mouse liver assessed as radiometabolite 1 level after 30 mins by gamma-counting based HPLC analysis; assay type: ADME, organism-based; settings: in vivo, 0.5 h; method in brief: as §2
[29] = Drug uptake in C57/Bl6 mouse myocardium at 250 kBq/g bodyweight, iv administered as bolus dose up to 120 mins by PET scanning; assay type: ADME, organism-based; settings: in vivo, 2 h; method in brief: as §1
Kidney [30] = assay: Drug metabolism in iv dosed ICR CD1 mouse kidney assessed as radiometabolite 4 level after 30 mins by gamma-counting based HPLC analysis; assay type: ADME, organism-based; settings: in vivo, 0.5 h; method in brief: as §2
[31] = Drug metabolism in iv dosed ICR CD1 mouse urine assessed as radiometabolite 3 level after 30 mins by gamma-counting based HPLC analysis; assay type: ADME, organism-based; settings: in vivo, 0.5 h; method in brief: as §2
Liver [32] = assay: Tmax in C57/Bl6 mouse liver at 250 kBq/g bodyweight, iv administered as bolus dose by PET scanning; assay type: ADME, organism-based; settings: in vivo; method in brief: as §1
Muscle tissue [33] = assay: Drug metabolism in iv dosed ICR CD1 mouse muscle assessed as radiometabolite 4 level after 30 mins by gamma-counting based HPLC analysis; assay type: ADME, organism-based; settings: in vivo, 0.5 h; method in brief: as §2
Muscle tissue [34] = assay: Drug metabolism in iv dosed ICR CD1 mouse muscle assessed as radiometabolite 2 level after 30 mins by gamma-counting based HPLC analysis; assay type: ADME, organism-based; settings: in vivo, 0.5 h; method in brief: as §2
Muscle tissue [35] = assay: Drug metabolism in iv dosed ICR CD1 mouse muscle assessed as radiometabolite 1 level after 30 mins by gamma-counting based HPLC analysis; assay type: ADME, organism-based; settings: in vivo, 0.5 h; method in brief: as §2

- Tmax (Kidney [1]): 0.5 min
- logD at 1 min [2]: 0.6
- Drug metabolism (Plasma [3]): 0 % ID/g
- Stability (Kidney [4]): 4.6 % ID/g
- Drug uptake (Muscle tissue [5]): Not Active
- Drug metabolism (Serum [6]): Not Active
- Drug uptake (Brain): Not Active
- Drug metabolism [7]: 0.33 % ID/g
- Drug uptake (Lung): Not Active
- Drug metabolism (Kidney [8]): 0.21 % ID/g
- Drug metabolism (Liver [9]): 0.78 % ID/g
- Drug metabolism [10]: 2.32 % ID/g
- Stability [11]: 27.86 % ID/g
- t1/2 (Liver [12]): 18 min
- Stability (Liver [13]): 0.78 % ID/g
- Drug metabolism (Kidney [14]): 0.26 % ID/g
- Drug metabolism (Liver [15]): 1.32 % ID/g
- Drug metabolism (Kidney [16]): 0 % ID/g
- Drug metabolism [17]: 0.33 % ID/g
- tissue uptake at 0.5 h [18]: 0.21 %ID/g
- Drug metabolism (Mus musculus): Not Active
- Drug metabolism (Muscle tissue [19]): 0 % ID/g
- Drug metabolism (Liver [20]): 0 % ID/g
- Stability (Serum [21]): Stable
- Drug metabolism (Plasma [22]): 0.17 % ID/g
- t1/2 (Kidney [23]): 13 min
- Stability (Plasma [24]): 0.29 % ID/g
- Drug metabolism (Plasma [25]): 0 % ID/g
- Drug metabolism (Serum [26]): Not Active
- Drug metabolism (Plasma [27]): 0 % ID/g
- Drug metabolism (Liver [28]): 0.12 % ID/g
- Drug uptake [29]: Not Active
- Drug metabolism (Kidney [30]): 0.1 % ID/g
- Drug metabolism [31]: 2.32 % ID/g
- Tmax (Liver [32]): 4 min
- Drug metabolism (Muscle tissue [33]): 0 % ID/g
- Drug metabolism (Muscle tissue [34]): 0 % ID/g
- Drug metabolism (Muscle tissue [35]): 0 % ID/g
Compound: COc1ccc(S(=O)(=O)N(Cc2cn(CC[18F])nn2)[C@@H](C(=O)NO)C(C)C)cc1

- Tmax (Kidney [1]): 1.5 min
- t1/2 (Liver [12]): 7 min
- t1/2 (Kidney [23]): 3 min
- Tmax (Liver [32]): 2.5 min
Compound: CC(C)[C@H](C(=O)NO)N(Cc1ccccc1)S(=O)(=O)c1ccc(OCC[18F])cc1

— ChEMBL document CHEMBL2062426 (J Med Chem, 2012)
